From ChEMBL document CHEMBL3351588, “Design, synthesis and biological evaluation of N-alkyl or aryl substituted isoindigo derivatives as potential dual cyclin-dependent kinase 2 (CDK2)/glycogen synthase kinase 3β (GSK-3β) phosphorylation inhibitors” (Eur J Med Chem, 2014) come the findings set out here.

Structures are written as SMILES.

A short description of assay [1]: Cytotoxicity against human HCT116 cells after 48 hrs by SRB assay. In kind it is functional, cell-based. Particulars: HCT-116, 48 h. A digest of the protocol: (§1)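 Cells seeded at 5 × 10³ per well and allowed to attach for 12 h, then exposed to a range of drug concentrations in their own medium for 48 h. Fixed with ice-cold TCA for 1 h at 4 °C, washed, then stained with 0.4% SRB for 30 min at room temperature. IC50 is the mean of three independent experiments.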

Assay [2] is described as follows: Cytotoxicity against human VEC cells after 48 hrs by SRB assay. It counts as cell-based. A digest of the protocol:
as §1
In general terms: In SRB staining, fixed cells bind dye roughly in proportion to their protein.

A further assay deals with HeLa. The assay can be described thus: Cytotoxicity against human HeLa cells after 48 hrs by SRB assay. In kind it is functional, cell-based. A digest of the protocol: as §1
The next assay relates to A549. Put plainly: Cytotoxicity against human A549 cells after 48 hrs by SRB assay. It counts as functional, cell-based. Particulars: A549, 48 h. In outline:
as §1

Assay [3] relates to K562. Put plainly: Cytotoxicity against human K562 cells after 48 hrs by SRB assay. In kind it is functional, cell-based. Particulars: K562, 48 h. A digest of the protocol:
as §1

The test system of a further assay is MGC-803. Put plainly: Cytotoxicity against human MGC803 cells after 48 hrs by SRB assay. It counts as functional, cell-based. Particulars: MGC-803, 48 h. A digest of the protocol:
as §1

A further assay concerns L1210. The assay can be described thus: Cytotoxicity against mouse L1210 cells after 48 hrs by SRB assay. In kind it is functional, cell-based. The settings on record: L1210, 48 h. A digest of the protocol:
as §1

The subject of assay [4] is K562. Put plainly: Induction of cell cycle arrest in human K562 cells assessed as accumulation at S phase at 10 uM after 24 hrs by propidium iodide staining based flow cytometry (reference value: 44.90%). In kind it is functional. For orientation: Flow cytometry measures light scatter and fluorescence of single cells or particles in a stream.
For assay [5], the system named is K562. Put plainly: Induction of cell cycle arrest in human K562 cells assessed as accumulation at G0/G1 phase at 10 uM after 24 hrs by propidium iodide staining based flow cytometry (reference value: 36.14%). It counts as functional.
In assay [6] the test system is K562. The assay can be described thus: Induction of cell cycle arrest in human K562 cells assessed as accumulation at G2/M phase at 10 uM after 24 hrs by propidium iodide staining based flow cytometry (reference value: 18.96%). In kind it is functional.

Turning to `CC(C)CN1C(=O)/C(=C2/C(=O)Nc3ccccc32)c2ccccc21`, the IC50 in [1] is 62.2 µM; in assay [2] it was 97.4 µM; with HeLa it was above 200 µM; in the assay on A549, 52.8 µM; in the assay with K562 [3], 74.4 µM; in the assay with MGC-803, above 200 µM. Moreover, the IC50 in the assay on L1210 turned out to be 73.8 µM.
In the case of `CC(C)N1C(=O)/C(=C2/C(=O)Nc3ccccc32)c2ccccc21`, the half-maximal inhibitory concentration (IC50) was 149 µM in assay [1]; above 200 µM in assay [2]; above 200 µM in the assay with HeLa; 183 µM in the assay on A549; above 200 µM in the assay with K562 [3]; 176 µM with MGC-803. This compound displayed an IC50 in the assay on L1210 above 200 µM.
In the case of `O=C1Nc2ccccc2/C1=C1\C(=O)N(c2ccc(F)cc2)c2ccccc21`, the IC50 in assay [1] was 40.1 µM; in assay [2] it was 93.5 µM; in the assay on HeLa, above 200 µM; in the assay on A549, 22.6 µM; in the assay on K562 [3], above 200 µM; with MGC-803, 108 µM. Moreover, the IC50 in the assay on L1210 is above 200 µM.
Regarding `CCN1C(=O)/C(=C2/C(=O)Nc3ccccc32)c2ccccc21`, the IC50 is 51 µM in assay [1]; 73 µM in assay [2]; 194 µM in the assay with HeLa; 61 µM in the assay on A549; above 200 µM in the assay on K562 [3]; 67.2 µM in the assay with MGC-803. The same compound gave an IC50 with L1210 of 47.5 µM.
`CC(=O)N1C(=O)/C(=C2/C(=O)N(C(C)=O)c3ccccc32)c2ccccc21`: the IC50 (in assay [1]; in [2]; in the assay with HeLa; with A549; with K562 [3]; with MGC-803) was above 200 µM in each case. This compound also displayed an IC50 with L1210 above 200 µM.
In the case of `O=C1Nc2ccccc2/C1=C1\C(=O)N(CCc2ccccc2)c2ccccc21`, the IC50 in [1] is 85.2 µM; in [2], 184 µM; in the assay on HeLa it was above 200 µM; in the assay on A549, 85.4 µM; with K562 [3], 17.1 µM; with MGC-803, above 200 µM. The IC50 in the assay on L1210 was determined as 158 µM.
For `CN1C(=O)/C(=C2/C(=O)Nc3ccccc32)c2ccccc21` [MEISOINDIGO], the IC50 was 27 µM in assay [1]; 122 µM in assay [2]; 15.7 µM in the assay with HeLa; 57.3 µM in the assay on A549; 23.3 µM with K562 [3]; 128 µM in the assay with MGC-803. Besides, in the assay on L1210, 167 µM corresponded to half-maximal inhibition (IC50). Besides, the Activity in the assay on K562 [4] turned out to be 57.5%; in the assay with K562 [5], 32.25%; in the assay on K562 [6], 10.25%.
Turning to `CCCCN1C(=O)/C(=C2/C(=O)Nc3ccccc32)c2ccccc21`, the IC50 in [1] turned out to be 34.2 µM; in [2], 58.1 µM; with HeLa it was 80.7 µM; in the assay with A549, 30.2 µM; in the assay on K562 [3], 114 µM; with MGC-803 it was 87.9 µM. In the assay with L1210, this compound registered an IC50 of 75.4 µM.

The term IC50 denotes the concentration needed to halve the response being measured. Read a high IC50 as weaker potency in that assay.
